Laboratory results taken from ChEMBL document CHEMBL1177757, “C(2)-Symmetric azobenzene-amino acid conjugates and their inhibition of Subtilisin Kexin Isozyme-1” (Bioorg Med Chem Lett, 2010).
pKi: −log10 of the molar value.

Legend:
[1] = molecular target: T1, Membrane-bound transcription factor site-1 protease (Homo sapiens, UniProt Q14703); experiment: Inhibition of human recombinant soluble Kexin isozyme 1
T1 sequence (Q14703 whole entry): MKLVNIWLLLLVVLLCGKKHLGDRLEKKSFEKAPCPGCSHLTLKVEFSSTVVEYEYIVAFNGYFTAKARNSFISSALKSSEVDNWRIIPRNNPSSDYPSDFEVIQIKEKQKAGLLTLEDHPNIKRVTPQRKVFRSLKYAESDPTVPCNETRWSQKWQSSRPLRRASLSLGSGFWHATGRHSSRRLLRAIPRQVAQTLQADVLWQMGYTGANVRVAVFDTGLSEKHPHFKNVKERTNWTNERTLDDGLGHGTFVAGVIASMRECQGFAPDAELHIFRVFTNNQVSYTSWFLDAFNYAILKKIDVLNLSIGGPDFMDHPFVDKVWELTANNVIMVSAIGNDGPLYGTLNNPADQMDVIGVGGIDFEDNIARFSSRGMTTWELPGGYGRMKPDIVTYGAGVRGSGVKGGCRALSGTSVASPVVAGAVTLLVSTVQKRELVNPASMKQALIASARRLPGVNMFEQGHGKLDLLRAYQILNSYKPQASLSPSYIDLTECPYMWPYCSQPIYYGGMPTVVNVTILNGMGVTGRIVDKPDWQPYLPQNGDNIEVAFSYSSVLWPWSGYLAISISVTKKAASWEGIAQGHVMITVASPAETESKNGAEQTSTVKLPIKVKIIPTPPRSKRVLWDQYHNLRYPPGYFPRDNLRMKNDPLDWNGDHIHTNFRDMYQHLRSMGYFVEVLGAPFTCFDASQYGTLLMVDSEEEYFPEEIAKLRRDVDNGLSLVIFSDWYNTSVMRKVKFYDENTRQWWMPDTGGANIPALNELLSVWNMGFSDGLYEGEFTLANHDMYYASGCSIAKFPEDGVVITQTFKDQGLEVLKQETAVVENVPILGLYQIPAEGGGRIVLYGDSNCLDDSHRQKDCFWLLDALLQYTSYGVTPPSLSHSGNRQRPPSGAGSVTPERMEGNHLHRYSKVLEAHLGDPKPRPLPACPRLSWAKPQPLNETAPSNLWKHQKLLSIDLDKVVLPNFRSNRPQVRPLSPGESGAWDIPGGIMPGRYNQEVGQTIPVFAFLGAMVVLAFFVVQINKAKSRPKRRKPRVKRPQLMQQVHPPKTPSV
Summary of the method: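 Recombinant soluble human SKI-1 (activity normalized to 10 pmol Abz-peptide released per µL per h, 37 °C). Only the E-form was tested, at varying concentrations, with quenched fluorogenic Abz-Q-GPC251–263-Tyx substrate in Tris/Mes/2 mM CaCl2 buffer at 37 °C. RFU (ex 320/em 420 nm) were read from 0–6 h and converted to cleavage rates. Ki came from Dixon plots at 0.1, 0.05 and 0.025 mM substrate.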

[2] = Chemical stability assessed as half life of degradation; format: physicochemical
Summary of the method: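 Z-isomer formed by long-wavelength UV irradiation, then its thermal reisomerization to the E-form followed. First-order rate constant (h⁻¹) and Z-isomer half-life (h) derived.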

SMILES	pKi [1]	half-life [2]
CC(C)[C@H](NC(=O)COc1ccccc1/N=N/c1ccccc1OCC(=O)N[C@H](C(=O)OCc1ccccc1)C(C)C)C(=O)OCc1ccccc1	3.90	31.5 h
O=C(COc1ccccc1/N=N/c1ccccc1OCC(=O)N[C@@H](Cc1ccccc1)C(=O)OCc1ccccc1)N[C@@H](Cc1ccccc1)C(=O)OCc1ccccc1	4.93	69.3 h
O=C(COc1ccccc1/N=N/c1ccccc1OCC(=O)NCC(=O)OCc1ccccc1)NCC(=O)OCc1ccccc1	–	77 h
O=C(COc1ccccc1/N=N/c1ccccc1OCC(=O)N[C@@H](Cc1ccccc1)C(=O)O)N[C@@H](Cc1ccccc1)C(=O)O	3.65	–
O=C(COc1ccccc1/N=N/c1ccccc1OCC(=O)N[C@@H](Cc1ccccc1)C(=O)N[C@@H](Cc1ccccc1)C(=O)O)N[C@@H](Cc1ccccc1)C(=O)N[C@@H](Cc1ccccc1)C(=O)O	3.85	–
O=C(COc1ccccc1/N=N/c1ccccc1OCC(=O)N[C@@H](Cc1ccccc1)C(=O)N[C@@H](Cc1ccccc1)C(=O)OCc1ccccc1)N[C@@H](Cc1ccccc1)C(=O)N[C@@H](Cc1ccccc1)C(=O)OCc1ccccc1	–	28.9 h
O=C(O)CNC(=O)COc1ccccc1/N=N/c1ccccc1OCC(=O)NCC(=O)O	3.58	–
CC(C)[C@H](NC(=O)COc1ccccc1/N=N/c1ccccc1OCC(=O)N[C@H](C(=O)O)C(C)C)C(=O)O	4.12	–
